Screening results as filed in PubChem.
hIAP inh: blocks human intestinal alkaline phosphatase; P09923; purified IAP, CDP-Star luminescence, 30 min; inhibition, % at 10 µM; 330,000 compounds, 0.12% hits;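 active means inhibition reaching a set limit with compound at 10 µM in the primary screen, cut at about 35% in these data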;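 further: plate controls were DMSO wells with enzyme for no effect and no-enzyme buffer wells for full effect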
Target sequence (P09923 whole entry, looked up): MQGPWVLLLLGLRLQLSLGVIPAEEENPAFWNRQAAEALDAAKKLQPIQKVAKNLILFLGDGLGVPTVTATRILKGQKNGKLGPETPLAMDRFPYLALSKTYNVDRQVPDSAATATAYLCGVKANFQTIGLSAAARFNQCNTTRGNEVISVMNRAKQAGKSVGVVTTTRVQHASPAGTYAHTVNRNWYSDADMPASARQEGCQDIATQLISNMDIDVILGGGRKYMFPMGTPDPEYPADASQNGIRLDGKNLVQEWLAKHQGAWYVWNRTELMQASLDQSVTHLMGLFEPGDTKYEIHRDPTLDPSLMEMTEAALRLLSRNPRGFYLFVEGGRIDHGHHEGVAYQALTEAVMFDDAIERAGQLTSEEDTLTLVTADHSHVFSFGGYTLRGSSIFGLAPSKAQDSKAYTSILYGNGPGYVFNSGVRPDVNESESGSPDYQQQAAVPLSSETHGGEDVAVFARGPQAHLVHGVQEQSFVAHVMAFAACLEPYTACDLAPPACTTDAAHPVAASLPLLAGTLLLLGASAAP
mIAP block: blocks mouse intestinal alkaline phosphatase; purified mouse IAP, CDP-Star luminescence, 30 min; inhibition, % at 10 µM; 330,000 compounds, 0.2% hits;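 active means inhibition of at least 40% at 10 µM in the primary screen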;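 further: plate controls were DMSO with enzyme for no effect and no enzyme wells for full effect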
bIAP inhibitor: intestinal alkaline phosphatase (bovine) inhibition; 190,000 tested, under 10 active; purified bovine IAP, CDP-star luminescence, 30 min; inhibition, % at 20 µM;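 active means over 50% inhibition of intestinal alkaline phosphatase at 20 µM in the single-dose screen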
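System: purified bovine intestinal alkaline phosphatase (IAP) enzyme; Input: IAP diluted 1/65,000,000 in the well; Measured by: CDP-star luminescence signal; Compound dosing: 20 µM single dose; Incubation: 30 min reaction at room temperature.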
bIAP activator: increases bovine intestinal alkaline phosphatase activity | purified bovine IAP, CDP-star luminescence, 30 min; hits give high values; fold of DMSO-control signal, blank-subtracted | activation factor at 20 µM | 200,000 compounds, 0.17% hits | AID 1016;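 active means activation factor of 2 or more at 20 µM, a signal rise over negative controls twice the positive control's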
hIAP act: increases human intestinal alkaline phosphatase activity; activation factor at 10 µM; purified human IAP, CDP-Star luminescence, 30 min; hits give high values; 1 = vehicle-only enzyme, 0 = enzyme-free background; 330,000 compounds, 0.16% hits;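 active means activation factor of the enzyme at least 2-fold when tested at 20 µM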
mIAP activ: increases mouse intestinal alkaline phosphatase activity; muIAP, CDP-Star luminescence, 30 min; hits give high values; 1 = vehicle-only enzyme signal, 0 = enzyme-free wells; activation factor at 10 µM; 330,000 compounds, 0.24% hits;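 active means activation factor of at least 2 at 20 µM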
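Assay system: mouse IAP enzyme; Reagent: CDP-Star chemiluminescent phosphatase substrate; Compound: DMSO-dissolved test compounds; Incubation: 30 min, room temperature; Technique: luminescence from enzymatic CDP-Star hydrolysis; Controls: DMSO-only wells and no-enzyme negative control.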
hIAP act confirm: human IAP activation confirmation | activation (%Activity, negative = activation), % at 8.3 µM | shares compounds with hIAP act | 880 compounds, 10% hits | purified IAP, CDP-Star luminescence, 30 min; hits give low values | AID 434926;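 active means at least twofold enzyme activation in any of six single-dose repeats, which the averaged readout prints as negative percent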
mIAP inh conf: mouse IAP inhibition confirmation; shares compounds with mIAP block; purified mouse IAP, CDP-Star luminescence, 30 min; inhibition, % at 10 µM; 11,000 compounds, 4.7% hits; AID 434971;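 active means inhibition of at least 40% at 10 µM in either of the two replicates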;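 further: plate controls were DMSO wells with enzyme for no effect and buffer wells lacking enzyme for full effect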
Starred values were filed as active, the others as inactive; i = inactive; nt = not tested or not shown. This is a sample that favours compounds with a hit; in the whole collection about 0.79% have one here.

SMILES	hIAP inh	mIAP block	bIAP inhibitor	bIAP activator	hIAP act	mIAP activ	mIAP inh conf	others
O=C1NC(=O)N(c2ccc3c(c2)OCO3)C(=O)/C1=C/c1cccs1	6.4	72.4*	2.9	1	0.936	0.276	76.5*
COC(=O)C1=C(c2ccccc2OCc2ccccc2)C[C@@H]2CC[C@H]1N2C(=O)NCc1ccc(F)cc1	4.7	-29.7	nt	nt	0.953	1.3	nt
CN1CC(C(=O)c2ccc(Cl)cc2)C(c2ccccc2F)C1 (configuration not stated)	-7.2	42.3*	0.2	1	1.07	0.577	nt
O=C1NC(=O)N(c2ccccc2)C(=O)/C1=C/C=C/c1ccco1	0.2	28.3	nt	nt	0.998	0.717	nt
CN1C(=O)/C(=C/C=C/c2ccco2)C(=O)NC1=S	6.4	65.7*	nt	nt	0.936	0.343	61.5*
CCCCOc1ccc(CN2CCN(CCO)CC2)cc1	36.6*	2.8	1.3	1	0.634	0.972	nt	hIAP act confirm=-21.9
Clc1ccc(C(c2ccc(Cl)cc2)n2cc[n+](CC(OCc3ccc(Cl)cc3Cl)c3ccc(Cl)cc3Cl)c2)cc1 (configuration not stated)	-28.2	i	nt	nt	1.28	16.8*	i
CC(N)Cc1c[nH]c2ccc(OCc3cccs3)cc12 (configuration not stated)	-2.5	-6.7	nt	nt	1.02	1.07	nt
CCN1C(=O)/C(=C\c2ccc([N+](=O)[O-])s2)C(=O)NC1=S	nt	nt	46.1	0.5	nt	nt	nt
O=C1NC(=O)N(Cc2ccccc2)C(=O)/C1=C\C=C\c1ccco1	-8.6	37.2	4.6	1	1.09	0.628	nt
CC1CCC2C(C)C(=O)OC3OC4(C)CCC1C32OO4 (configuration not stated)	13.8	8.0	nt	nt	0.862	0.92	nt
COc1ccc(C(=O)C2CN(C)CC2c2ccc(Cl)cc2)cc1 (configuration not stated)	-1.9	-6.1	4.5	1	1.02	1.06	nt
C=CCN1C(=O)/C(=C/c2ccc(Br)s2)C(=O)NC1=S	-11.4	42.8*	nt	nt	1.11	0.572	52.8*
CCCCCCOc1ccc(CN2CCN(CCO)CC2)cc1	5.0	2.3	-5.5	1.1	0.95	0.977	nt
O=C1NC(=S)N(c2ccc(F)cc2)C(=O)/C1=C/c1ccco1	9.5	46.7*	nt	nt	0.905	0.533	60.2*
CN1CCN(c2nc(N)c(Br)c(Cl)n2)CC1	-8.7	1.2	nt	nt	1.09	0.988	nt
O=c1[nH]c(=O)n(Cc2ccco2)c(O)c1C=NCc1cccs1	1.8	10.3	12.6	0.9	0.982	0.897	nt
c1ccc2[nH]c(CCNC3CCCCC3)nc2c1	1.5	3.6	-120.5	2.2*	0.985	0.964	nt
Cc1cccc(N2C(=O)NC(=O)/C(=C\C=C\c3ccco3)C2=O)c1	2.1	45.2*	nt	nt	0.979	0.548	52.7*
COc1ccc(OC)c(N2C(=O)/C(=C/c3ccco3)C(=O)NC2=S)c1	3.6	41.9*	nt	nt	0.964	0.581	58.1*
COP(=O)(OC)Oc1ccc(C(O)C(Cl)(Cl)Cl)cc1 (configuration not stated)	-1.7	-9.0	nt	nt	1.02	1.09	nt
Oc1ccc(C[C@H]2NCCc3cc(O)c(O)cc32)cc1O	17.1	62.6*	nt	nt	0.829	0.374	76.3*
O=C1NC(=O)N(c2ccc3c(c2)OCO3)C(=O)/C1=C/c1ccc(N2CCCC2)o1	29.2	55.5*	4.5	1	0.708	0.445	nt
Cc1ccc(N2C(=O)/C(=C/c3ccc(CN(CCC#N)S(C)(=O)=O)o3)C(=O)NC2=S)cc1C	9.2	42.7*	-7.0	1.1	0.908	0.573	46.1*
COC(=O)C1=C(c2ccc(Cl)c(C(F)(F)F)c2)C[C@@H]2CC[C@H]1N2C	2.1	-0.6	nt	nt	0.979	1.01	nt
SMILES	hIAP inh	mIAP block	bIAP inhibitor	bIAP activator	hIAP act	mIAP activ	mIAP inh conf	others
OC[C@@H](O)CCl	6.0	4.8	nt	nt	0.94	0.952	nt
N#Cc1c(/N=C/c2c(O)n(Cc3ccco3)c(=O)[nH]c2=O)sc2c1CCCC2	8.7	63.9*	0.0	1	0.913	0.361	71.5*
O=C1NC(=O)N(Cc2ccco2)C(=O)/C1=C/C=C/c1ccco1	3.8	71.9*	nt	nt	0.962	0.281	74.9*
O=c1[nH]c(=S)n(Cc2ccco2)c(O)c1C=NCc1cccs1	-5.6	61.2*	-12.4	1.1	1.06	0.388	nt
COc1ccccc1[As](=O)(O)CC(O)COc1ccc(Cl)cc1Cl (configuration not stated)	-5.1	-1.1	nt	nt	1.05	1.01	nt
O=c1[nH]c(=O)n(-c2ccc(Br)cc2)c(O)c1C=NC(CO)(CO)CO	49.6*	-6.2	nt	nt	0.504	1.06	nt	hIAP act confirm=2.4
O=C(Cn1cnc2sc3c(c2c1=O)CCCC3)NCCCC(=O)N1CCC2(CC1)OCCO2	-4.6	2.5	4.2	1	1.05	0.975	nt
CCOC(=O)N(C)c1ccc(C(O)(C(=O)OC)C(F)(F)F)cc1 (configuration not stated)	-8.8	-5.1	-106.2	2.1*	1.09	1.05	nt
CCOC(=O)Cn1cc(C(=O)c2ccccc2)c2ccccc21	-16.5	-3.6	nt	nt	1.17	1.04	nt
Cc1ccc(N2C(=O)NC(=O)/C(=C\C=C\c3ccco3)C2=O)cc1	-2.3	36.0	nt	nt	1.02	0.64	nt
